ChEMBL document CHEMBL1134320, “Structure of protein tyrosine phosphatase 1B in complex with inhibitors bearing two phosphotyrosine mimetics” (J Med Chem, 2001)

Key:
[1] = target: Tyrosine-protein phosphatase non-receptor type 6 (Homo sapiens, UniProt P29350); test: Inhibitory activity against Protein tyrosine phosphatase SHP-1.
In short: (§1)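 Phosphatase activity was read with 3,6-fluorescein diphosphate (FDP) as substrate, at roughly the KM concentration for each enzyme. IC50 came from 10 inhibitor concentrations fitted to a four-parameter equation, with errors under 10%. Constructs: flag-PTP1B (1–320); flag-CD45 intracellular domain; GST-PTPβ, GST-SHP1 and GST-SHP2; human recombinant TCPTP from E. coli; flag-CDC25a from baculovirus-infected Sf9 cells.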

[2] = target: T1, Tyrosine-protein phosphatase non-receptor type 2 (Homo sapiens, UniProt P17706); test: Inhibitory activity against Protein tyrosine phosphatase TCPTP.; in short: as §1
T1 sequence (P17706 whole entry): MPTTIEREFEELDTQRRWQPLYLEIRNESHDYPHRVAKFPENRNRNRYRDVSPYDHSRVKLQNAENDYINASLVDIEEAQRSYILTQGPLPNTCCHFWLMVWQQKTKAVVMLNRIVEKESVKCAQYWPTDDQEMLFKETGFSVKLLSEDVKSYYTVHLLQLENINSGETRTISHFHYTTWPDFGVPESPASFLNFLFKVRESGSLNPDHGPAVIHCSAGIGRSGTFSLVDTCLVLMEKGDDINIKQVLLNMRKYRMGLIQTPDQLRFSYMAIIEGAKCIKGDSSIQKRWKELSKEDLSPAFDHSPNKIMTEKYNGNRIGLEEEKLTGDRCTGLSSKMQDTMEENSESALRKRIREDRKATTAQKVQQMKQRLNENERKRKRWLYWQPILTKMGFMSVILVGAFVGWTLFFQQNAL

[3] = target: T2, Receptor-type tyrosine-protein phosphatase C (Homo sapiens, UniProt P08575); test: Inhibitory activity against Protein tyrosine phosphatase CD45.; in short: as §1
T2 sequence (P08575 whole entry): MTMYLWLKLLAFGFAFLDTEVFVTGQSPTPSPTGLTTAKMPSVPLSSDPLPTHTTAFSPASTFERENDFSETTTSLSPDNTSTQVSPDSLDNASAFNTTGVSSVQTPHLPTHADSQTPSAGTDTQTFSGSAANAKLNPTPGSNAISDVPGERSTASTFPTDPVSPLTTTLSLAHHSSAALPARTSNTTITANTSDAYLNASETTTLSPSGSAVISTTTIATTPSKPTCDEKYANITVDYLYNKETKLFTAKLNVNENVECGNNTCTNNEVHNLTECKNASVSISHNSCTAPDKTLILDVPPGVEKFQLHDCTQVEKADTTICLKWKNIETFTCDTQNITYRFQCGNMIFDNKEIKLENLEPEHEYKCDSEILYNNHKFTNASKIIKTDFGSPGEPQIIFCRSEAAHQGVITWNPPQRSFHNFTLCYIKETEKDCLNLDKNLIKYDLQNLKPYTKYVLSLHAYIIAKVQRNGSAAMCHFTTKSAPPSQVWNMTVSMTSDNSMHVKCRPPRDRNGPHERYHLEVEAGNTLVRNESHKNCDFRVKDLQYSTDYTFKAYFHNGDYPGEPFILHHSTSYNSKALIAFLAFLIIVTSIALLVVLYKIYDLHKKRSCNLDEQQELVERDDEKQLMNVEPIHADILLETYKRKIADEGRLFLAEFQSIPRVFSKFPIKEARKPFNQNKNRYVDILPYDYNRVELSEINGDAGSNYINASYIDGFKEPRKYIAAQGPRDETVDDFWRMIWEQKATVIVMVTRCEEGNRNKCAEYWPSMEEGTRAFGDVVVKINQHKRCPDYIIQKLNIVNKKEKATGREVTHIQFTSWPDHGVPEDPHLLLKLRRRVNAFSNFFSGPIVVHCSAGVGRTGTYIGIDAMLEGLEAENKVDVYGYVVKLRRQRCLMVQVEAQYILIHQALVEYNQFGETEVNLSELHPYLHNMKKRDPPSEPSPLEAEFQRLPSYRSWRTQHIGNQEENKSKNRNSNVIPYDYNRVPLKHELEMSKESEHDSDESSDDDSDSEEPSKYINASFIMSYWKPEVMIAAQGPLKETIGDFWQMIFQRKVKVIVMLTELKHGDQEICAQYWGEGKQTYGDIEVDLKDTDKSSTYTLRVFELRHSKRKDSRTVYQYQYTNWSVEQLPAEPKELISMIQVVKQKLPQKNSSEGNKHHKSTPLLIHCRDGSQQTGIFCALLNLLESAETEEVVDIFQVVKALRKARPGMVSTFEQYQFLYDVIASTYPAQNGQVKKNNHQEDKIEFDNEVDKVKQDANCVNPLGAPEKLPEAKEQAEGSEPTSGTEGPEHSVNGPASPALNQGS

[4] = target: T3, Tyrosine-protein phosphatase non-receptor type 11 (Homo sapiens, UniProt Q06124); test: Inhibitory activity against Protein tyrosine phosphatase SHP-2.; in short: as §1
T3 sequence (Q06124 whole entry): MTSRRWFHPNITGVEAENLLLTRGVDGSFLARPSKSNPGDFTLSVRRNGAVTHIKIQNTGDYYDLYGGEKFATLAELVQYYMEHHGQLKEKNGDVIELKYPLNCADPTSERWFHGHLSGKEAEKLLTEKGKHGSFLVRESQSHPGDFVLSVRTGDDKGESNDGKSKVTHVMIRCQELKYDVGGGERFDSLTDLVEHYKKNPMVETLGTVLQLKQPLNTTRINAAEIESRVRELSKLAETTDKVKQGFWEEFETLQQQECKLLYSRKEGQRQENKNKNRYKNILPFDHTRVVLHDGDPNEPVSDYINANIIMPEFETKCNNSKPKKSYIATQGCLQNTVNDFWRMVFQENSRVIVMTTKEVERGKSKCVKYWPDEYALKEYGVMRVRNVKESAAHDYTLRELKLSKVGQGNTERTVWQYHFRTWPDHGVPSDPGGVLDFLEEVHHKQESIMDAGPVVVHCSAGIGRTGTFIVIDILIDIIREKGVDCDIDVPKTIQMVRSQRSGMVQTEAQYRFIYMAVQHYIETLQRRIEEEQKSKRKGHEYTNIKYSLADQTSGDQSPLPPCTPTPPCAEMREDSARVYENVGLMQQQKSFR

[5] = target: Receptor-type tyrosine-protein phosphatase beta (Homo sapiens, UniProt P23467); test: Inhibitory activity against Protein tyrosine phosphatase PTPbeta.; in short: as §1
[6] = target: T4, Tyrosine-protein phosphatase non-receptor type 1 (Homo sapiens, UniProt P18031); test: Inhibitory activity against Protein tyrosine phosphatase 1B (PTP1B).
T4 sequence (P18031 whole entry): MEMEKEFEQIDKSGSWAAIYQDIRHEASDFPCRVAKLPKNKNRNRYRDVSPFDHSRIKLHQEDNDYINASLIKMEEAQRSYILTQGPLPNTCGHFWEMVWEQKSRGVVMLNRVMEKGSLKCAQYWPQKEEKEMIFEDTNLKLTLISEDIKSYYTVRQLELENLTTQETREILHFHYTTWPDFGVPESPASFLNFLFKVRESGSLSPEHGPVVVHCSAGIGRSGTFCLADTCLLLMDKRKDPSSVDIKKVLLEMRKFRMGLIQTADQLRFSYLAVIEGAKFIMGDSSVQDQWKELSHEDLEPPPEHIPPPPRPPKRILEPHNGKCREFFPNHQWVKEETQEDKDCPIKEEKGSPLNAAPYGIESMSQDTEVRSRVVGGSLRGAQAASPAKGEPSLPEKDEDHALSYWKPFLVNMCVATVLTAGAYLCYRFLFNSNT
In short: as §1, with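 “enzyme.” for “enzyme. IC50 came from 10 inhibitor concentrations fitted to a four-parameter equation, with errors under 10%.”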

[7] = target: T5, M-phase inducer phosphatase 1 (Homo sapiens, UniProt P30304); test: Inhibitory activity against Protein tyrosine phosphatase cell division cycle 25A; in short: as §1
T5 sequence (P30304 whole entry): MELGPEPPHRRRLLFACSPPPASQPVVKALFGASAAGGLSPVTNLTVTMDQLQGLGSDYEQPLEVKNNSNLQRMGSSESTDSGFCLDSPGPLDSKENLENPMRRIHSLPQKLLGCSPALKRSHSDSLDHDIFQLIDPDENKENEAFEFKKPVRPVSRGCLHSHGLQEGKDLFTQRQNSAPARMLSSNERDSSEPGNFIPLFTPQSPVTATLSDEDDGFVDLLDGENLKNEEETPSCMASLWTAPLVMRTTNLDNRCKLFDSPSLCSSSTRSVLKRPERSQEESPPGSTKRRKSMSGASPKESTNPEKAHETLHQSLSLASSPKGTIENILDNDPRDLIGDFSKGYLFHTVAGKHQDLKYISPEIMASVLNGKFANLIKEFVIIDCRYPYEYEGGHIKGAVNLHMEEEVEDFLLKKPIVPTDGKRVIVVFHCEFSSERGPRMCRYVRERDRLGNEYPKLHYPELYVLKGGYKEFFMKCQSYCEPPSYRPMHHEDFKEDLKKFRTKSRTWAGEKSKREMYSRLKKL

[8] = target: T6, Tyrosine-protein phosphatase non-receptor type 4 (Homo sapiens, UniProt P29074); test: Inhibitory activity against Protein tyrosine phosphatase PTPmeg-1.
T6 sequence (P29074 whole entry): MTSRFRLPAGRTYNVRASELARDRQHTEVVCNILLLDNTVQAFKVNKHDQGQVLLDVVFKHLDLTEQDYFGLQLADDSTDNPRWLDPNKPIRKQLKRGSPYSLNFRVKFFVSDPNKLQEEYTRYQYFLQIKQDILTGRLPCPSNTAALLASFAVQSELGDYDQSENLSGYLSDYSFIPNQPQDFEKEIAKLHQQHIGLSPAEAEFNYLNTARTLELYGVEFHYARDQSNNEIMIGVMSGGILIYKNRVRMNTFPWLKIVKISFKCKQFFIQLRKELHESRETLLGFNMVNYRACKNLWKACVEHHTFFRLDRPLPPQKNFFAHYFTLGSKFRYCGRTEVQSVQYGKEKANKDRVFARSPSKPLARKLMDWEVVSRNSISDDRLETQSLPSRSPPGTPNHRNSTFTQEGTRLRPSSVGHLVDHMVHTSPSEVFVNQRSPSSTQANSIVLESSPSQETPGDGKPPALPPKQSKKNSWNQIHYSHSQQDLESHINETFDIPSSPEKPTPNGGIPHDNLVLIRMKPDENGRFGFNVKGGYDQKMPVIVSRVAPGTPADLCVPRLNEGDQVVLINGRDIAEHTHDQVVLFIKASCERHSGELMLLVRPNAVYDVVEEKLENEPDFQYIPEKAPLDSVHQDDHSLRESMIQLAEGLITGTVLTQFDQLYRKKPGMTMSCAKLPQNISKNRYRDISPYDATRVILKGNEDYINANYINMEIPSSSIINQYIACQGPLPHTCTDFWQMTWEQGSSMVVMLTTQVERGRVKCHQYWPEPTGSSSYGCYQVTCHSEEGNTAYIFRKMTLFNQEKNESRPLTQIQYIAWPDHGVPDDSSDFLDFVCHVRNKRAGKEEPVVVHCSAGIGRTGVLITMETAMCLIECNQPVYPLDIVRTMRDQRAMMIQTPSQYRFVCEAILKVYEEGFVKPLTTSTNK

[9] = target: T4, Tyrosine-protein phosphatase non-receptor type 1; test: Binding affinity towards the site of PTP1B enzyme
[10] = target: T4, Tyrosine-protein phosphatase non-receptor type 1; test: Binding affinity towards the binding site in PTP1B enzyme

Sequence of Receptor-type tyrosine-protein phosphatase beta (P23467 whole entry): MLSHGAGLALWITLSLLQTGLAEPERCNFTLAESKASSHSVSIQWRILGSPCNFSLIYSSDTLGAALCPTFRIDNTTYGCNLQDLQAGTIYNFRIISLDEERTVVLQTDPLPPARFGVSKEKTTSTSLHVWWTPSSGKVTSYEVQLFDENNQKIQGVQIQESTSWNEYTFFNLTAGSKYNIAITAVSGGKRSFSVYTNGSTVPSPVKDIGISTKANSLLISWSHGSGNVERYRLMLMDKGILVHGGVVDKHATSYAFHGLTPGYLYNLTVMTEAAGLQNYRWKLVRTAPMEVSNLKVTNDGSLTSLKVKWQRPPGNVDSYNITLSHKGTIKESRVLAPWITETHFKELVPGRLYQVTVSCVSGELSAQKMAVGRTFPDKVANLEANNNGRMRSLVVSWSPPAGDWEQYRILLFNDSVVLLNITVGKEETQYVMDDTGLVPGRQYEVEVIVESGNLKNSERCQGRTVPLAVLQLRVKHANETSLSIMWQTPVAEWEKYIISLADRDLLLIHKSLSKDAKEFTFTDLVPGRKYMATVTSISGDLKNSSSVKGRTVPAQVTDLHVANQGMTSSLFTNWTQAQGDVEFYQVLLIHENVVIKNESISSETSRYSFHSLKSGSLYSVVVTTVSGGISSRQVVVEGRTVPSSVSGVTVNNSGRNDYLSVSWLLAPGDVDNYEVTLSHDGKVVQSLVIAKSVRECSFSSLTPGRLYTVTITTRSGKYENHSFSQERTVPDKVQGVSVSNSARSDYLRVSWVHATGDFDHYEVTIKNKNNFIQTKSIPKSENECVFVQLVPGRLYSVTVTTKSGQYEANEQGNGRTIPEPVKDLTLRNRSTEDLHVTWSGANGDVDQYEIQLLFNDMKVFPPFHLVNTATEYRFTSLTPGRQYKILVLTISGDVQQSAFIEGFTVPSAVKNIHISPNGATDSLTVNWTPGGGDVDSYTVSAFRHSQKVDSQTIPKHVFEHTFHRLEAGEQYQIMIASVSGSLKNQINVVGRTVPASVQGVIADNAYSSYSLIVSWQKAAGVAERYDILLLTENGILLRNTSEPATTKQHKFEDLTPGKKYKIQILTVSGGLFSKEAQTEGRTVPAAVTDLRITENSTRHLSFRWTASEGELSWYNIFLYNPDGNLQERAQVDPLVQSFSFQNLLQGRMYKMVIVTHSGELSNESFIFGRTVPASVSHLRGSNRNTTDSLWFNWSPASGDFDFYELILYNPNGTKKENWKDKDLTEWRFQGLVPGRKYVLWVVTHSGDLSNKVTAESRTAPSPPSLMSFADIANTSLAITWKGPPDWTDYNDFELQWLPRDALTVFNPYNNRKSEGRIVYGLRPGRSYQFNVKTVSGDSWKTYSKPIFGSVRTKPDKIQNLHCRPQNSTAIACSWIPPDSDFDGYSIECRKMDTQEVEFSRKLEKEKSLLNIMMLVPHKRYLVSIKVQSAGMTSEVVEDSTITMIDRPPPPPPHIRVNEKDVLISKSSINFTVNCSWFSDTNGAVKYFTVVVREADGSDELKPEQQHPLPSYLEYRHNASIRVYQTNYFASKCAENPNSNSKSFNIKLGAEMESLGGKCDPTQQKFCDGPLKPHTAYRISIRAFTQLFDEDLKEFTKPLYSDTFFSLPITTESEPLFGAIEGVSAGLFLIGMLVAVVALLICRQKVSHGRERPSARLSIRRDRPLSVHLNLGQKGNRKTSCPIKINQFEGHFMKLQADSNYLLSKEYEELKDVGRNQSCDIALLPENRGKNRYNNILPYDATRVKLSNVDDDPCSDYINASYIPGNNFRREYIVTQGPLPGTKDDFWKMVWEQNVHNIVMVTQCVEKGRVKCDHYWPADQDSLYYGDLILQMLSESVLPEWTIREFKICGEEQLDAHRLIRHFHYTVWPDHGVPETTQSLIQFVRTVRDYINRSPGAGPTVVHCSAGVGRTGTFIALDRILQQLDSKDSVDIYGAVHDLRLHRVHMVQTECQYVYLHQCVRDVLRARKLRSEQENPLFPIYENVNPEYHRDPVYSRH
Sequence of Tyrosine-protein phosphatase non-receptor type 6 (P29350 whole entry, the tested form may be a part): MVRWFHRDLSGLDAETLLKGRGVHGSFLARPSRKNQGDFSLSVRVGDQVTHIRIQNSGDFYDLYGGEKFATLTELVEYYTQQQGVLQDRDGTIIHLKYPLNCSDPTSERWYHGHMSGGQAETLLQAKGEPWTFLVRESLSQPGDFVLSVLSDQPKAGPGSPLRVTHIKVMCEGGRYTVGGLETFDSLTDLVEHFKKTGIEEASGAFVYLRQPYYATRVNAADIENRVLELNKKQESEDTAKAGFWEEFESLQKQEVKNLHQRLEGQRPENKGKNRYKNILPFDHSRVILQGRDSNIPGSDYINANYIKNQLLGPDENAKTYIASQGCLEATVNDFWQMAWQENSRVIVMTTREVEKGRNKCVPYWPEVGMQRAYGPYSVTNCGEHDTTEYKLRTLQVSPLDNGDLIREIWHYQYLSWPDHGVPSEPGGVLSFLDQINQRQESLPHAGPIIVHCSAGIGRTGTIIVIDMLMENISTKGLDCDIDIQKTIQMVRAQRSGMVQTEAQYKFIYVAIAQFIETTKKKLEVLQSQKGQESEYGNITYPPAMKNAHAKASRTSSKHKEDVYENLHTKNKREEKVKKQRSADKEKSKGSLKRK

| SMILES | IC50 [1] [µM] | IC50 [2] [µM] | IC50 [3] [µM] | IC50 [4] [µM] | IC50 [5] [µM] | IC50 [6] [µM] | IC50 [7] [µM] | IC50 [8] [µM] | Ki [9] [µM] | Ki [10] [µM] |
| --- | --- | --- | --- | --- | --- | --- | --- | --- | --- | --- |
| O=P(O)(O)C(F)(F)c1ccc(COCCOCc2ccc(C(F)(F)P(=O)(O)O)cc2)cc1 | 61 | 6.1 | 236 | 152 | 300 | 3.9 | – | – | – | – |
| O=P(O)(O)C(F)(F)c1ccc(COc2ccccc2OCc2ccc(C(F)(F)P(=O)(O)O)cc2)cc1 | 15 | 3.2 | 42 | 60 | 77 | 1.7 | 163 | – | – | – |
| O=P(O)(O)C(F)(F)c1ccc(COc2cccc(OCc3ccc(C(F)(F)P(=O)(O)O)cc3)c2)cc1 | 16 | 7.9 | 108 | 32 | 77 | 5.3 | 163 | – | – | – |
| O=P(O)(O)C(F)(F)c1ccc(COc2ccc(OCc3ccc(C(F)(F)P(=O)(O)O)cc3)cc2)cc1 | 6.3 | 4.6 | 14 | 16 | 15 | 4.2 | 30 | 146 | – | – |
| O=P(O)(O)C(F)(F)c1ccc(CCCCc2ccc(C(F)(F)P(=O)(O)O)cc2)cc1 | 31 | 6.4 | 198 | 91 | 342 | 4.4 | – | – | 1.5 | – |
| O=C(CCc1ccc(C(F)(F)P(=O)(O)O)cc1)Nc1cc(NC(=O)CCc2ccc(C(F)(F)P(=O)(O)O)cc2)cc(C(=O)NCc2ccc(C(=O)O)cc2)c1 | – | – | – | – | – | – | – | – | – | 0.93 |
